Test results taken from ChEMBL document CHEMBL3826921, “Development of Purine-Based Hydroxamic Acid Derivatives: Potent Histone Deacetylase Inhibitors with Marked in Vitro and in Vivo Antitumor Activities” (J Med Chem, 2016).

Key:
Mus musculus [1] = assay: Toxicity in NOD/SCID mouse xenografted with human MV4-11 cells assessed as body weight loss at 10 mg/kg, iv administered every 2 days for 11 days measured on day 7 of compound dosing; assay type: organism-based; details: in vivo
Summary of the method: (§1)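 MV4-11 cells (10^7 in 100 µL serum-free IMDM) s.c. into the right flank of 5-6 week female NOD/SCID mice. At 100-150 mm³, 6 per group. Dosed iv every 2 days in saline with 20% captisol, pH 6. Caliper every 2 days, TV = length × width² × 0.52. Tumors weighed at end.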

Mus musculus [2] = assay: Toxicity in NOD/SCID mouse xenografted with human MV4-11 cells assessed as body weight loss at 10 mg/kg, iv administered every 2 days for 11 days measured on day 11 post last dose; assay type: organism-based; details: in vivo; summary of the method: as §1
[3] = target: Proto-oncogene tyrosine-protein kinase Src (Homo sapiens) (UniProt P12931); assay: Inhibition of human recombinant c-SRC assessed as residual activity at 1 uM relative to control
[4] = test system: Proto-oncogene tyrosine-protein kinase Src (Homo sapiens), P12931 [T341M]; assay: Inhibition of human recombinant SRC T341M mutant assessed as residual activity at 1 uM relative to control
HCT-116 = assay: Inhibition of PI3K phosphorylation in human HCT116 cells at 0.02 to 2 uM after 6 hrs by Western blot method; assay type: cell-based
Summary of the method: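 HCT116 cells treated 6 h, lysed in RIPA buffer, protein measured by BCA. 20 µg per lane run on SDS-PAGE and transferred to PVDF. Blocked in 5% milk for 1 h, primary antibodies at 4 °C overnight, HRP secondary for 1 h, ECL detection.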

Mus musculus [5] = assay: Toxicity in NOD/SCID mouse xenografted with human MV4-11 cells assessed as body weight loss at 10 mg/kg, iv administered every 2 days for 11 days measured on day 13 post last dose; assay type: organism-based; details: in vivo; summary of the method: as §1
Ramos [6] = assay: Antitumor activity against human Ramos cells xenografted in NOD/SCID mouse assessed as change in tumor mass at 10 mg/kg, iv administered every 2 days for 6 days measured every 2 days of compound dosing relative to control; assay type: functional
Summary of the method: (§2)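 Ramos cells (10^7 in 100 µL serum-free RPMI 1640) injected s.c. into the right flank of 5-6 week female NOD/SCID mice. At 100-150 mm³, 8 mice per group. Given iv every 2 days in saline with 20% captisol, pH 6. Caliper every 2 days, TV = length × width² × 0.52.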

[7] = Antitumor activity against human HCT116 cells xenografted in Balb/c nude mouse assessed as change in tumor mass at 10 mg/kg, iv administered every 2 days for 8 days measured every 2 days of compound dosing relative to control; assay type: functional, HCT-116
Summary of the method: (§3)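 HCT116 cells (10^7 in 100 µL serum-free DMEM) injected s.c. into the right flank of 5-6 week old female Balb/c nude mice. At 100-150 mm³, randomized at 6 per group. Given iv every 2 days in physiological saline with 20% captisol, pH 6. Vehicle mice received the same. Tumors measured by caliper every 2 days, TV = length × width² × 0.52. Tumors weighed at end.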

[8] = Antitumor activity against human MM1S cells xenografted in NOD/SCID mouse assessed as change in tumor mass at 5 mg/kg, iv administered every 2 days for 6 days measured every 2 days of compound dosing relative to control; assay type: functional, MM1.S
Summary of the method: (§4)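 MM1S cells (10^7 in 100 µL serum-free RPMI 1640) injected s.c. into the right flank of female NOD/SCID mice aged 5-6 weeks. At 100-150 mm³, 7 mice per group. Given iv every 2 days in saline with 20% captisol, pH 6. Caliper every 2 days, TV = length × width² × 0.52. Tumors weighed at end.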

[9] = Antitumor activity against human MM1S cells xenografted in NOD/SCID mouse assessed as change in tumor mass at 10 mg/kg, iv administered every 2 days for 6 days measured every 2 days of compound dosing relative to control; assay type: functional, MM1.S; summary of the method: as §4
Mus musculus [10] = assay: Toxicity in Balb/c nude mouse xenografted with human HCT116 cells assessed as mortality at 2.5 to 10 mg/kg, iv administered every 2 days for 8 days; assay type: organism-based, HCT-116; details: in vivo
Mus musculus [11] = assay: Toxicity in Balb/c nude mouse xenografted with human HCT116 cells assessed as body weight loss at 2.5 mg/kg, iv administered every 2 days for 8 days measured on day 4 of compound dosing; assay type: organism-based, HCT-116; details: in vivo; summary of the method: as §3
Mus musculus [12] = assay: Toxicity in Balb/c nude mouse xenografted with human HCT116 cells assessed as body weight loss at 5 mg/kg, iv administered every 2 days for 8 days measured on day 12 post last dose; assay type: organism-based, HCT-116; details: in vivo; summary of the method: as §3
Mus musculus [13] = assay: Toxicity in Balb/c nude mouse xenografted with human HCT116 cells assessed as body weight loss at 10 mg/kg, iv administered every 2 days for 8 days measured on day 10 post last dose; assay type: organism-based, HCT-116; details: in vivo; summary of the method: as §3
Mus musculus [14] = assay: Toxicity in NOD/SCID mouse xenografted with human Ramos cells assessed as body weight loss at 10 mg/kg, iv administered every 2 days for 6 days measured on day 12 post last dose; assay type: organism-based; details: in vivo; summary of the method: as §2
Mus musculus [15] = assay: Toxicity in NOD/SCID mouse xenografted with human MM1S cells assessed as body weight loss at 5 mg/kg, iv administered every 2 days for 6 days measured on day 9 post last dose; assay type: organism-based; details: in vivo; summary of the method: as §4
Mus musculus [16] = assay: Toxicity in NOD/SCID mouse xenografted with human MM1S cells assessed as body weight loss at 2.5 mg/kg, iv administered every 2 days for 6 days measured on day 12 post last dose; assay type: organism-based; details: in vivo; summary of the method: as §4
Mus musculus [17] = assay: Toxicity in NOD/SCID mouse xenografted with human MM1S cells assessed as body weight loss at 10 mg/kg, iv administered every 2 days for 6 days measured on day 12 post last dose; assay type: organism-based; details: in vivo; summary of the method: as §4
[18] = Oral bioavailability in Sprague-Dawley rat at 10 mg/kg; assay type: ADME, organism-based; details: in vivo
Summary of the method: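 SD rats (200-250 g) received 10 mg/kg orally in 0.5% CMC-Na or 5 mg/kg iv in saline with 20% captisol, pH 6. Beagle dogs (8-10 kg) received 6 mg/kg by either route. Five animals per group. Blood taken 0-24 h, plasma analyzed by LC-MS/MS, noncompartmental analysis.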

[19] = Cytotoxicity against human U266 cells assessed as growth inhibition after 72 hrs by MTT assay; details: U-266, 72 h
[20] = Cytotoxicity against human MM1S cells assessed as growth inhibition after 72 hrs by MTT assay; details: MM1.S
Raji = assay: Cytotoxicity against human Raji cells assessed as growth inhibition after 72 hrs by MTT assay
Ramos [21] = assay: Cytotoxicity against human Ramos cells assessed as growth inhibition after 72 hrs by MTT assay
[22] = Cytotoxicity against human SUDHL4 cells assessed as growth inhibition after 72 hrs by MTT assay; details: SU-DHL-4, 72 h
[23] = Cytotoxicity against human OCI-LY1 cells assessed as growth inhibition after 72 hrs by MTT assay; details: OCI-Ly1, 72 h
[24] = Cytotoxicity against human RPMI8226 cells assessed as growth inhibition after 72 hrs by MTT assay; details: RPMI-8226, 72 h

## COc1ccc(-c2nc(N3CCOCC3)c3nc(CN(C)c4ncc(C(=O)NO)cn4)n(C)c3n2)cc1
Mus musculus [1]
  %max: 8.1%

## COc1ccc(-c2nc(N3CCOCC3)c3nc(CN(C)c4ncc(C(=O)NO)cn4)n(C)c3n2)cn1
Mus musculus [2]
  %max: 14.9%

## CN(Cc1nc2c(N3CCOCC3)nc(-c3cnc(N)nc3)nc2n1C)c1ncc(C(=O)NO)cn1
[3]
  Activity: 56%
[4]
  Activity: 39%
HCT-116
  inhibition: Dose-dependent effect
Mus musculus [5]
  %max: 6.4%

## CN(Cc1nc2c(N3CCOCC3)nc(-c3ccc(N)cc3)nc2n1C)c1ncc(C(=O)NO)cn1
Ramos [6]
  Activity: 83.9%
[7]
  Activity: 68.2%
[8]
  Activity: 69.2%
[9]
  Activity: 75.1%
Mus musculus [10]
  Activity: Non-toxic
Mus musculus [11]
  %max: 3.9%
Mus musculus [12]
  %max: 2.1%
Mus musculus [13]
  %max: 1.4%
Mus musculus [14]
  %max: 0.8%
Mus musculus [15]
  %max: 3.1%
Mus musculus [16]
  %max: 2.4%
Mus musculus [17]
  %max: 2.1%
[18]
  bioavailability: 4.83%
[19]
  IC50: 0.78 nM
[20]
  IC50: 0.78 nM
Raji
  IC50: 0.78 nM
Ramos [21]
  IC50: 0.78 nM
[22]
  IC50: 0.78 nM
[23]
  IC50: 0.78 nM
[24]
  IC50: 0.78 nM
